OXTR ag: human OXTR agonists, primary screen, fluorescence, CHO-OTR cells, Fluo-8 calcium | activation, % at 3 µM | AID 2435, 2010 | hit rate 0.32% among 320,000 | Fluo-8 calcium fluorescence; normalized: DMSO 0%, oxytocin 100%;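 active = activation above the mean of all tested compounds plus 3 SD, cutoff set per screening run, cut at about 20% in these data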;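 note: peak over basal fluorescence ratio from a 100 s FLIPR kinetic read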
Target sequence (P30559 whole entry, looked up): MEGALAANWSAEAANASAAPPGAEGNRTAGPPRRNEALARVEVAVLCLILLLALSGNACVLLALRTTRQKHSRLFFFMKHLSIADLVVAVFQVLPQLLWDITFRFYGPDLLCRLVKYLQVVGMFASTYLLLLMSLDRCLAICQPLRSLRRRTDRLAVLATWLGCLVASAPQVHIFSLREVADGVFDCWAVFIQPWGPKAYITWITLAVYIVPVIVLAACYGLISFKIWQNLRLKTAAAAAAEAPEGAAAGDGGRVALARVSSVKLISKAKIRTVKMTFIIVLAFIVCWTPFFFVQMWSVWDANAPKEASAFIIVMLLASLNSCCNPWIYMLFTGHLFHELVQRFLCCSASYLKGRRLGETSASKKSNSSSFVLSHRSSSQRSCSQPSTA
TAAR1 ag: human TAAR1 agonists, primary screen, Fluo-8 calcium fluorescence, CHO RD-HGA16 cells | Trace amine-associated receptor 1 (Homo sapiens), Q96RJ0 | vehicle wells 0%, saturating PEA agonist 100% | activation, % at 3 µM | hit rate 0.99% among 360,000 | AID 624467, 2012;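 active = activation above the mean activation of all test compounds in the run plus 3 SD, cut at about 38% in these data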
Target sequence (Q96RJ0 whole entry, looked up): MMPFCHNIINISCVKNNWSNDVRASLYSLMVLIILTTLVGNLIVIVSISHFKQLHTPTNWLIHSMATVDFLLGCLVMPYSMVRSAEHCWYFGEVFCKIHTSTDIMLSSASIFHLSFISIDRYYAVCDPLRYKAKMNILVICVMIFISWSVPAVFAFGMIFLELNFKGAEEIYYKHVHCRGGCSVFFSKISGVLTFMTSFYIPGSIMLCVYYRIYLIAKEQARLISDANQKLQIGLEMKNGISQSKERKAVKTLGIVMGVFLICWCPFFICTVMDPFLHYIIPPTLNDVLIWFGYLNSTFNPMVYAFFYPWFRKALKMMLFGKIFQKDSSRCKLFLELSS
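Assay system: CHO-derived RD-HGA16 cells with stable Gα16 and human TAAR1; timing: 17-24 h seeding, 75 min 37 °C dye, 30 min RT; read-out: % activation from peak over basal fluorescence ratio, DMSO-to-PEA scaled; measured by: kinetic Fluo-8 calcium fluorescence; benchmarks: low control DMSO, high control PEA (EC100); doses: 3 µM single concentration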
OXTR potentiator: human OXTR potentiators, primary screen, fluorescence, CHO-OTR cells, Fluo-8 calcium | activation, % at 3 µM | AID 2445, 2010 | hit rate 0.061% among 320,000 | Oxytocin receptor (Homo sapiens), P30559 | Fluo-8 calcium fluorescence, potentiator mode; 0% = oxytocin EC15, 100% = EC100;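 active = activation above that plate's cutoff, the mean activation of tested compounds plus 3 SD, cut at about 6.6% in these data, passing the limit was not always enough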;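 note: 100% uses oxytocin at 75 nM as the full agonist control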
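Assay system: CHO-OTR cells, human receptor / Also added: oxytocin at about EC15, sub-maximal agonist stimulus / Dosing: single dose, 3.0 µM nominal final compound concentration / Incubation: 6 min pre-incubation, 100 s read / Technique: Fluo-8 calcium dye fluorescence / Read-out: % activation vs EC15 and EC100 oxytocin / Benchmarks: EC15 oxytocin low, 75 nM oxytocin high / Replicates: singlicate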
V1aR counter: agonists of human V1a receptor, primary screen, counter-screen for OXTR agonist project, fluorescence, CHO-V1R cells; Vasopressin V1a receptor (Homo sapiens), P37288; Fluo-8 calcium fluorescence, agonist mode; 0% DMSO, 100% 3 nM vasopressin; activation, % at 3 µM; hit rate 0.25% among 320,000; AID 2797, 2010;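 active = activation above the mean activation of all tested compounds plus 3 SD, per screening run, cut at about 20% in these data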;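 note: signal is peak over basal fluorescence ratio across a 100 second FLIPR read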
TAAR1 antagonist: human TAAR1 antagonists, primary screen, Fluo-8 calcium fluorescence, CHO RD-HGA16 cells; hit rate 1.5% among 360,000; AID 624466, 2012; inhibition, % at 3 µM; antagonist; Trace amine-associated receptor 1 (Homo sapiens), Q96RJ0;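 active = inhibition above a per-plate cutoff, the mean inhibition of test compounds on that plate plus 3 SD, cut at about 49% in these data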;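 note: 0% = DMSO plus EC80 beta-PEA response and 100% = DMSO alone without agonist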
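System: RD-HGA16 CHO cells with stable hTAAR1 and Gα16 | Probe or stimulus: EC80 β-phenethylamine stimulus | Dosing: 3 µM, single point | Times: Dye loading 75 min at 37 °C, then 30 min room temperature | Measured by: Fluo-8 calcium-sensitive fluorescence | Read-out basis: % inhibition of agonist calcium response | Replicates: n of 1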
Numbers without * were called inactive; · = no result shown. Rows were chosen to be rich in hits. Some 2.3% of all compounds tested hit in one or more screens of this group.

SMILES	OXTR ag	TAAR1 ag	OXTR potentiator	V1aR counter	TAAR1 antagonist
CN(C)C1=NC[C@H](Cc2ccccc2)N1CCCC1CCCCC1	10.8	48.2*	-7.4	6.7	4.8
OCCC1CN(Cc2ccc3nsnc3c2)CCN1CCc1ccccc1 (centres undefined)	0.1	1.6	0.1	0.8	-0.2
O=c1cc(Nc2ccc3c(c2)OCCO3)[nH]c(=O)n1-c1ccc(Br)cc1	0.5	25.6	2.5	-0.3	-4.5
CC(C)(C)S(=O)N1Cc2cc(C(=O)NCCCN3CCOCC3)nc(-c3cccc(-c4cc5ccccc5o4)c3)c2[C@@H]1CCO (some centres undefined)	·	20.6	·	·	55.3*
COCCN1C(=O)/C(=C/c2ccc(OCc3ccc(C(=O)O)cc3)c(OC)c2)SC1=Nc1ccccc1	1.4	19.3	-8.7	1.3	72.9*
CC1=CC(=O)C=C(C)C1=NOc1ccc([N+](=O)[O-])cc1	-0.8	12.5	-4.8	0.7	-4.7
CN(C)c1cccc2c(S(=O)(=O)NCC3CCN(C(=O)C(=O)c4cc5ccccc5o4)CC3)cccc12	·	-2.2	·	·	-11.5
Cc1cccc(OCCNc2cc(N3CCN(C)CC3)ccc2[N+](=O)[O-])c1	4.5	2.1	2.4	5.9	14.9
Cc1noc(C)c1NC(=O)N(C)C[C@@H]1OCc2cn(nn2)CCCC(=O)N([C@@H](C)CO)C[C@H]1C	·	0.8	·	·	9.1
CC(C)[C@@H](C)/C=C/[C@@H](C)[C@H]1CC[C@@H]2[C@]1(C)CCC1[C@]23C=C[C@]2(C[C@@H](O)CC[C@]12C)N(C(=O)Cc1ccccc1)O3 (some centres undefined)	·	0.4	·	·	-0.5
Cc1ccc(NC(=O)COC(=O)c2ccc([N+](=O)[O-])s2)c(C)c1	-1.0	39.4*	-9.2	-0.8	-6.1
COc1ccc(/C=C2\C(=O)NC(=S)N2C(=O)c2ccc(F)cc2)cc1	20.2*	29.2	-8.8	22.0*	31.1
Cc1ccc(S(=O)(=O)Nc2ccc(C(=O)N3CCCC3)cc2)cc1	-0.4	2.1	-3.9	1.0	-7.9
COc1ccc(CNC(=O)C(c2cccs2)N(C(=O)c2csnn2)C2CC2)cc1 (centres undefined)	-1.5	5.5	-0.5	-0.8	16.1
CC(C)n1c(SCC(=O)Nc2nc3c(s2)CCCC3)nc2c1c(=O)n(C)c(=O)n2C	0.8	24.7	-7.6	2.2	56.5*
C#CCOCCOCCOCCNc1nc(N2CCN(C(=O)CCCCCCCCCCNC(=O)[C@H](CCCCN)n3cc(C[C@@H](C)CC)nn3)CC2)nc(N2CCN(C(=O)CCCCCCCCCCNC(=O)[C@H](CCCN=C(N)N)n3cc(C[C@@H](C)CC)nn3)CC2)n1	1.2	·	5.3	1.7	·
Cc1ccc(-n2ncc3c(N4CCN(c5ccccc5)CC4)ncnc32)c(C)c1	4.7	12.2	-6.6	4.2	62.4*
Cc1ccc(NC(=O)CN2CCCC2c2cccn2C)c(Br)c1 (centres undefined)	-2.0	1.4	-8.8	-1.2	-26.3
CCSC1=C(C#N)C(c2ccccc2Cl)C(C(=O)c2cccs2)C(O)(C(F)(F)F)N1 (centres undefined)	-0.4	0.0	-21.6	2.1	-11.1
COc1cccc(-n2nnc(S(=O)(=O)c3ccc(C)cc3)c2N)c1	10.8	27.2	-11.8	7.6	7.2
Nc1ncnc2c1ncn2[C@@H]1O[C@H](COP(=O)(O)OP(=O)(O)OP(=O)(O)O)[C@@H](O)[C@H]1O	68.6*	15.4	-24.0	77.5*	-1.8
O=C(/C=C/c1ccccc1)c1cc(Br)ccc(=O)c1O	12.8	41.4*	-17.1	1.7	54.1*
CCOc1ccc(NC(=O)CN(C)C(=O)C2CCN(c3ncnc4sc(C)c(C)c34)CC2)cc1OCC	-1.3	-0.1	-10.7	-1.1	3.8
Cn1cccc1/C=N/n1c(-c2ccc(C(C)(C)C)cc2)n[nH]c1=S	0.7	25.8	-14.3	-1.2	52.4*
O=C(NCC1CCCCC1)c1cc(S(=O)(=O)N2CCOCC2)ccc1F	1.0	39.3*	-0.8	0.6	-25.7
SMILES	OXTR ag	TAAR1 ag	OXTR potentiator	V1aR counter	TAAR1 antagonist
Cc1ccc(-c2nn(-c3ccccc3)cc2CN(Cc2ccccc2)C(=O)c2ccco2)o1	0.4	8.5	-4.9	0.6	55.5*
CC(C)CNc1ncnc2c1ncn2[C@H]1CN(CCc2ccccc2)C[C@@H](CO)O1	·	40.6*	·	·	-11.2
CC(C)CC(OC(=O)c1nsc(Cl)c1Cl)C(=O)NC1CCCC1 (centres undefined)	-2.1	5.2	-6.1	-1.4	-3.9
O=C(/C=C/c1ccccc1)CC(=O)c1ccccc1	·	-0.3	·	·	5.4
CC(=O)c1ccc(N2CCN(C(=O)CCS(=O)(=O)c3ccc4c(c3)CCN4C(C)=O)CC2)cc1	1.9	0.0	-12.6	3.9	-10.5
O=C(Nc1cccc(S(=O)(=O)NC2=NCCC2)c1)c1cc(-c2ccccn2)nc2ccccc12	0.3	12.2	-0.4	0.9	51.5*
COc1ccc(CCn2ccc(O)c(Cc3c(F)cccc3Cl)c2=O)cc1OC	-0.4	-0.2	1.7	0.8	1.6
COc1cccc(Nc2nc(C(N)CC(C)C)cs2)n1 (centres undefined)	·	42.4*	·	·	-12.6
CCCN(CCC)c1cc(=O)nc2ccccn12	·	-0.4	·	·	-5.0
CCOC(=O)c1c(C)[nH]c(C(=O)COC(=O)[C@H](C)N2C(=O)C3CCCCC3C2=O)c1C (some centres undefined)	·	20.3	·	·	55.7*
O=C(O)C1=CC[C@@H](c2ccc(Cl)cc2)N(S(=O)(=O)c2ccc(Cl)cc2)[C@H]1c1ccc(Br)cc1	-0.5	-0.5	-6.3	-0.7	51.8*
CCc1cc(C(=O)Nc2ccc(OC)nc2)sc1C	0.5	2.2	-5.2	0.6	6.4
COc1ccc(NC(=O)c2cc(-c3cc(F)ccc3OC)n[nH]2)c(OC)c1	·	7.1	·	·	49.8*
CC(=O)Nc1cc(-c2cccc(F)c2)cn2c(-c3ccc(F)cc3)cnc12	·	4.7	·	·	55.7*
CCOc1ccc(NC(=O)CCC(=O)NNC(=O)Nc2cccc(Cl)c2)cc1	-1.5	42.6*	-4.7	-0.3	5.9
N#Cc1nc(-c2cccs2)oc1NCc1ccc(Cl)cc1	-1.0	15.4	-16.4	0.7	49.5*
CN(c1ccccc1)S(=O)(=O)c1cccc(C(=O)Nc2cccc(C(=O)NC3CC3)c2)c1	·	10.9	·	·	16.7
COC(=O)[C@]12C[C@H](CC(=O)N3CCN(C(=O)C4CC4)CC3)C(=O)N(Cc3ccc4c(c3)OCO4)C1=C[C@H](COCc1ccccc1)O[C@@H]2C	·	0.3	·	·	-11.2
C=CCC[C@H](Cc1ccc(F)cc1)C(=O)OC[C@H](Cc1c[nH]c2ccccc12)NC(=O)[C@@H](CC=C)CC(=O)N[C@H](CO)Cc1ccccc1	-0.3	13.8	-8.2	0.0	56.7*

Compound activity deposited in PubChem BioAssay by The Scripps Research Institute Molecular Screening Center.
